Test results taken from ChEMBL document CHEMBL1123839, “5-Acyl-3-substituted-benzofuran-2(3H)-ones as potential antiinflammatory agents” (1987).

What was measured:
Format in all cases: functional
[1] = organism: Cavia porcellus; assay: Tested for effect on the production of Lipoxygenase (LO) metabolite, 5-HETE in guinea pig peritoneal polymorphonuclear neutrophils at 30 uM concentration
In short: (§1)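 Guinea pig peritoneal PMNs were incubated with [14C]arachidonic acid and stimulated with calcium ionophore A23187. Compounds were tested at 30 μM in 0.1 N NaOH–Krebs Ringer bicarbonate buffer. Radiolabeled cyclooxygenase and lipoxygenase products were identified by HPLC and GC-MS, separated by TLC and quantified by automatic scanning.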

[2] = system: Rattus norvegicus; assay: Antiinflammatory activity was assessed by the ability to improve the adjuvant induced arthritis in right primary lesion in rats at oral doses, 33 mg/kg (volume change in the injected paw measured from day 0 to day 8)
In short: (§2)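 Female Sprague–Dawley rats (150–170 g), six per group. Arthritis induced by subcutaneous plantar injection of 0.125 mg killed tubercle bacillus in liquid paraffin into the right hind paw. Dosing was 33 mg/kg orally, daily for 14 days, starting the day before adjuvant. Paw volumes were measured by mercury plethysmography every 2–3 days over 18 days. Primary lesion: right paw, days 0–8. Secondary lesions: right and left (uninjected) paws, days 9–18. Areas under the time-course curves were compared with controls by ANOVA.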

[3] = system: Rattus norvegicus; assay: Ability to improve the adjuvant induced arthritis in right secondary lesion in rats at oral doses, 33 mg/kg; in short: as §2
[4] = organism: Cavia porcellus; assay: Tested for effect on the production of cyclooxygenase (COX) metabolite, TXB2 of arachidonic acid in guinea pig peritoneal polymorphonuclear neutrophils at 30 uM concentration; in short: as §1
[5] = organism: Cavia porcellus; assay: Tested for effect on the production of cyclooxygenase (COX) metabolite, PGE-2 (prostaglandin E2) of arachidonic acid in guinea pig peritoneal polymorphonuclear neutrophils at 30 uM concentration; in short: as §1
[6] = organism: Cavia porcellus; assay: Tested for effect on the production of cyclooxygenase (COX) metabolite, PGF2-alpha (prostaglandin F2-alpha) of arachidonic acid in guinea pig peritoneal polymorphonuclear neutrophils at 30 uM concentration; in short: as §1
[7] = organism: Rattus norvegicus; assay: Antiinflammatory activity was assessed improvement of adjuvant induced arthritis in rats, determined by joint mobility of the paw; design: concentration or dose not given beside the values
In short: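 Adjuvant arthritis was induced in female Sprague–Dawley rats (150–170 g, groups of six) by right-hind-paw plantar injection of killed tubercle bacillus in paraffin. Treatment was 33 mg/kg orally, daily for 14 days, starting the day before adjuvant. Joint involvement was scored as the angle through which the hind paws moved easily, given as percent change versus nontreated controls.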

[8] = organism: Cavia porcellus; assay: Tested for effect on the production of Lipoxygenase (LO) metabolite, 5,12-diHETE in guinea pig peritoneal polymorphonuclear neutrophils at 30 uM concentration; in short: as §1
[9] = system: Rattus norvegicus; assay: Antiinflammatory activity was assessed by the ability to improve the adjuvant induced arthritis in left secondary lesion in rats at oral doses, 33 mg/kg (volume change in the injected paw measured from day 9 to day 18)

| SMILES | Reduction [1] | Reduction [2] | Reduction [3] | Reduction [4] | Reduction [5] | Reduction [6] | Reduction [7] | Reduction [8] | Reduction [9] |
| --- | --- | --- | --- | --- | --- | --- | --- | --- | --- |
| CCC(CC)(C(=O)O)c1cc(C(=O)c2cccs2)ccc1O | -21% | 6% | 22% | 90% | 54% | 50% | 38% | -18% | 45% |
| CCCCC1C(=O)Oc2ccc(C(=O)c3cccs3)cc21 (centres undefined) | 73% | 4% | -22% | 89% | 68% | 62% | -1% | 61% | -55% |
| CCC1(CC)C(=O)Oc2ccc(C(=O)c3cccs3)cc21 | 2% | 18% | 17% | 90% | 62% | 48% | 23% | -7% | 41% |
| CC1(C)C(=O)Oc2ccc(C(=O)c3cccs3)cc21 | 52% | 28% | 36% | 81% | 81% | -37% | 44% | 49% | 50% |
| CCCC1C(=O)Oc2ccc(C(=O)c3cccs3)cc21 (centres undefined) | -2% | 23% | 41% | 81% | 85% | 49% | 61% | 7% | 67% |
| CC(C(=O)O)c1cc(C(=O)c2ccc(F)cc2)ccc1O (centres undefined) | -1% | 22% | 32% | 74% | 46% | 49% | 33% | -8% | 56% |
| CC(C(=O)O)c1cc(C(=O)c2cccs2)ccc1O (centres undefined) | -68% | 39% | 34% | 89% | 76% | 76% | -15% | -84% | 35% |
| CC(C(=O)O)c1cc(C(=O)c2ccco2)ccc1O (centres undefined) | -14% | -31% | -5% | 87% | 87% | 61% | 7% | -17% | 13% |
| O=C(c1ccc2c(c1)C(C(=O)Nc1ccccc1)C(=O)O2)c1cccs1 (centres undefined) | 94% | 8% | 6% | 93% | 93% | 86% | 1% | 85% | 25% |
| COc1ccc(C(=O)c2ccc3c(c2)C(C)C(=O)O3)cc1 (centres undefined) | 50% | -9% | 5% | 70% | – | 51% | -9% | 44% | 22% |
| O=C1Oc2ccc(C(=O)c3cccs3)cc2/C1=C/c1ccc(Cl)cc1 | 71% | -5% | -18% | 93% | 77% | 69% | 12% | 73% | -14% |
| CCC1C(=O)Oc2ccc(C(=O)c3cccs3)cc21 (centres undefined) | 20% | 13% | 51% | 90% | 79% | 62% | 52% | 9% | 81% |
| O=C1Cc2cc(C(=O)c3cccs3)ccc2O1 | -33% | 25% | 9% | 65% | 54% | 57% | 5% | -44% | -35% |
| O=C(c1ccc(O)c(C(Cc2ccccc2)C(=O)O)c1)c1cccs1 (centres undefined) | – | 29% | 30% | – | – | – | 6% | – | 10% |
| CC1C(=O)Oc2ccc(C(=O)c3ccccc3)cc21 (centres undefined) | 10% | 5% | 35% | 82% | 71% | 56% | 29% | -10% | 52% |
